According to ChEMBL document CHEMBL1146142, “Synthesis of miltirone analogues as inhibitors of Cdc25 phosphatases” (Bioorg Med Chem Lett, 2006):

Assays:
[1] = target: T1, Tyrosine-protein phosphatase non-receptor type 1 (Homo sapiens, UniProt P18031); test: Inhibitory activity against human PTP1B
T1 sequence (P18031 whole entry): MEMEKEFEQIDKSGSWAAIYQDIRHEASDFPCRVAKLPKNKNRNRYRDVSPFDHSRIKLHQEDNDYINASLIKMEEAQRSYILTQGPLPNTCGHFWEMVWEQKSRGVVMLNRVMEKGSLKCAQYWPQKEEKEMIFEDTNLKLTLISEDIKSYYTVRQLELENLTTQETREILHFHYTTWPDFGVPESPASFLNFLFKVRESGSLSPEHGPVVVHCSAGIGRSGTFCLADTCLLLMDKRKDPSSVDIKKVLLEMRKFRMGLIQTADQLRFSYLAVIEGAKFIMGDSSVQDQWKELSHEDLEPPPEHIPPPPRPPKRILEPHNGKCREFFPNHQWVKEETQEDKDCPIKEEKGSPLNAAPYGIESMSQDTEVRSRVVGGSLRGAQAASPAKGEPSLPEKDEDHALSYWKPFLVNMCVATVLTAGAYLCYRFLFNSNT
Summary of the method: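 GST–PTP1B (30–40 nM) in 50 mM MOPs pH 6.5 with 2 mM DTT, 1 mM EDTA and 2% DMSO. Substrate was 2 mM pNPP.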

A549 = test: Cytotoxicity against A549 cell line; type: functional, cell-based; details: Homo sapiens
Summary of the method: (§1)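 Tumor cells trypsinized and seeded at 3000 cells/well; after attachment, exposed to a range of compound concentrations for 72 h. MTT (5 mg/mL) was added and incubated 3 h, then medium was removed and formazan dissolved in DMSO. Absorbance read at 550 nm with […] reference.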

[2] = target: T2, M-phase inducer phosphatase 1 (Homo sapiens, UniProt P30304); test: Inhibitory activity against human Cdc25A phosphatase
T2 sequence (P30304 whole entry): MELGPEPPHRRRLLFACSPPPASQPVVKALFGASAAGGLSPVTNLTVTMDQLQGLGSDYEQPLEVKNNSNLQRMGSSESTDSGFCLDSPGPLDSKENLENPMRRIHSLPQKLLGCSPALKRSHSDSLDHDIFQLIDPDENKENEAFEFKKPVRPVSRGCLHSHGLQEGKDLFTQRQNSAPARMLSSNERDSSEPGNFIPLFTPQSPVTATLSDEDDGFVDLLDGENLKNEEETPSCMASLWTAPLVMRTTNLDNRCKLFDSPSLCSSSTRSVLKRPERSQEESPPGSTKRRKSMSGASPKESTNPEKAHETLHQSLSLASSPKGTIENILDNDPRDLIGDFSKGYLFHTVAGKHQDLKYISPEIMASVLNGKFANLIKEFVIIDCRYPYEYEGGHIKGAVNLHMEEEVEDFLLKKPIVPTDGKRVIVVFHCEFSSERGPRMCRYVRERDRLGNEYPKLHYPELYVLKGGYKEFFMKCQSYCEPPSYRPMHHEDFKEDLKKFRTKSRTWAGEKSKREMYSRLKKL

[3] = target: T3, M-phase inducer phosphatase 2 (Homo sapiens, UniProt P30305); test: Inhibitory activity against human Cdc25B phosphatase
T3 sequence (P30305 whole entry): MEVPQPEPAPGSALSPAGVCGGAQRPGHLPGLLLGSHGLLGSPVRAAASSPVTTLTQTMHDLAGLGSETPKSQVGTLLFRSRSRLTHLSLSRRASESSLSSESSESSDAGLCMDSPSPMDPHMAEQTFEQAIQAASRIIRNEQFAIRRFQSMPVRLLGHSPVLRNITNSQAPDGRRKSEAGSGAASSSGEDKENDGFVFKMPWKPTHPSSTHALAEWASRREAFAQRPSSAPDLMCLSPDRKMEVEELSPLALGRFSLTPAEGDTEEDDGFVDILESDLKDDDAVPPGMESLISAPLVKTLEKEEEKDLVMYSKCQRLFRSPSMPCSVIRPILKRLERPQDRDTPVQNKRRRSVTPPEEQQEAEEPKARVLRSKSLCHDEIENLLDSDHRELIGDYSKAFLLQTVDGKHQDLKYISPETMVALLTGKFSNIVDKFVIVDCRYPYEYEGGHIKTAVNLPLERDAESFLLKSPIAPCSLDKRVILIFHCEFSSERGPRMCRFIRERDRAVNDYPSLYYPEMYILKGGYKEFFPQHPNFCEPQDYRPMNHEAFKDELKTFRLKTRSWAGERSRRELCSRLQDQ

HCT-116 = test: Cytotoxicity against HCT116 cell line; type: functional, cell-based; details: Homo sapiens; summary of the method: as §1

IC50 [1] | IC50 ([2]; read-out: IC50) [µM] | IC50 ([3]; read-out: IC50) [µM] | IC50 ([1]; read-out: IC50) [µM] | IC50 [2] | IC50 [3] | SMILES | IC50 (A549) [µM] | IC50 (HCT-116) [µM]
Not Active | 11.8 | 4.09 | – | – | – | COc1ccc(NC2=C(C(C)C)C(=O)C(=O)c3c2ccc2c3CCCC2(C)C)cc1 | 9.19 | 5.51
– | 5.43 | 3.63 | 7.57 | – | – | CC(C)C1=C(Sc2ccc(Br)cc2)c2ccccc2C(=O)C1=O | 5.93 | 5.85
– | 6.87 | 5.33 | 19.1 | – | – | CC(C)C1=C(Nc2ccc([N+](=O)[O-])cc2)c2ccccc2C(=O)C1=O | 6.59 | 2.39
– | 7.06 | 4.53 | 19.6 | – | – | Cc1ccc(NC2=C(C(C)C)C(=O)C(=O)c3ccccc32)cc1 | 8.2 | 6.16
Not Active | 10.9 | 8.71 | – | – | – | CC(C)C1=C(Nc2ccccc2)c2ccccc2C(=O)C1=O | 25 | 8.22
Not Active | – | – | – | Not Active | Not Active | CC(C)C1=C(Nc2ccc([N+](=O)[O-])cc2)c2ccc3c(c2C(=O)C1=O)CCCC3(C)C | 5.34 | 7.1
Not Active | 27.6 | 7.54 | – | – | – | Cc1ccc(NC2=C(C(C)C)C(=O)C(=O)c3c2ccc2c3CCCC2(C)C)cc1 | 4.25 | 24.9
– | 5.86 | 10.9 | 13.7 | – | – | CC(C)C1=C(Sc2ccccc2)c2ccccc2C(=O)C1=O | 7.59 | 8.03
– | 3.97 | 5.07 | 10.4 | – | – | CC(C)C1=C(Sc2ccccc2)c2ccc3c(c2C(=O)C1=O)CCCC3(C)C | 26.6 | 5.75
– | 21.9 | 13.8 | 7.63 | – | – | CC(=O)Nc1ccc(SC2=C(C(C)C)C(=O)C(=O)c3ccccc32)cc1 | 7.36 | 6.32
– | 20.3 | 3.78 | 7.19 | – | – | CC(C)C1=C(Sc2ccc(Br)cc2)c2ccc3c(c2C(=O)C1=O)CCCC3(C)C | 5.07 | 4.94
– | 22.1 | 2.58 | 4.55 | – | – | CC(C)C1=C(Sc2ccc(F)cc2)c2ccc3c(c2C(=O)C1=O)CCCC3(C)C | 1.25 | 5.71
Not Active | 4.9 | 4.63 | – | – | – | COc1ccc(NC2=C(C(C)C)C(=O)C(=O)c3ccccc32)cc1 | 87 | 4.04
Not Active | 7.83 | 3.23 | – | – | – | CC(C)C1=C(c2ccccc2)c2ccccc2C(=O)C1=O | 24.7 | 29.6
– | 5.96 | 4.85 | 9.05 | – | – | CC(=O)Nc1ccc(SC2=C(C(C)C)C(=O)C(=O)c3c2ccc2c3CCCC2(C)C)cc1 | 15.4 | 5.18
– | 3.96 | 3.16 | 4.11 | – | – | CC(C)C1=C(c2ccccc2)c2ccc3c(c2C(=O)C1=O)CCCC3(C)C | 6.24 | 6.28
– | 8.81 | 3.99 | 27.2 | – | – | CC(C)C1=C(Nc2ccccc2)c2ccc3c(c2C(=O)C1=O)CCCC3(C)C | 19.1 | 6.25
– | 12.8 | 7.55 | 7.22 | – | – | CC(C)C1=C(Sc2ccc(F)cc2)c2ccccc2C(=O)C1=O | 20.4 | 20.8
Not Active | 11.2 | 24.1 | – | – | – | CC(C)C1=Cc2ccccc2C(=O)C1=O | 4.14 | 4
Not Active | > 70.8 | – | – | – | Not Active | CC(C)C1=Cc2ccc3c(c2C(=O)C1=O)CCCC3(C)C [MILTIRONE] | 24.6 | 12.4
